Measured values taken from ChEMBL document CHEMBL5058577, “EUbOPEN Chemogenomics Library 2 (Multiplex)” (2022).

Tested on: HEK-293T
Assay: Multiplex assay against HEK293T
Format: toxicity, cell-based
Settings: human
Method in brief: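 Cells were classed with CellPathfinder machine-learning gating, first as Hoechst high-intensity objects or normal cells, then (normal cells) as healthy, pyknosed or fragmented nuclei, and finally (pyknosed cells) as mitotic or apoptotic. Staining of live cells at seeding used Hoechst33342, BioTracker Green Microtubule Cytoskeleton Dye, MitoTracker Red and Annexin V Alexa Fluor 680, with imaging on a CQ1 microscope at 37°C and 5% CO2 after compound addition. Tubulin, mitochondrial-mass and membrane-permeability phenotypes are per cents of healthy-nucleus cells.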

[1] = 12 h, 1 µM, compound concentration 1 uM, replicate 1
[2] = 12 h, 1 µM, compound concentration 1 uM, replicate 2
[3] = 12 h, 10 µM, compound concentration 10 uM, replicate 1
[4] = 12 h, 10 µM, compound concentration 10 uM, replicate 2
[5] = 24 h, 1 µM, compound concentration 1 uM, replicate 1
[6] = 24 h, 1 µM, compound concentration 1 uM, replicate 2
[7] = 24 h, 10 µM, compound concentration 10 uM, replicate 1
[8] = 24 h, 10 µM, compound concentration 10 uM, replicate 2
[9] = 48 h, 1 µM, compound concentration 1 uM, replicate 1
[10] = 48 h, 1 µM, compound concentration 1 uM, replicate 2
[11] = 48 h, 10 µM, compound concentration 10 uM, replicate 1
[12] = 48 h, 10 µM, compound concentration 10 uM, replicate 2

## O=c1ccc2ccc(OCCCCN3CCN(c4cccc5sccc45)CC3)cc2[nH]1 [BREXPIPRAZOLE]
[1]
  Population Apoptotic (%): 44%
  Population Fragmented Nuclei (%): 6%
  Population Healthy Nuclei (%): 77%
  Population Hoechst High Intensity Objects (%): 6%
  Population Membrane Permeable-Phenotype (%): 0%
  Population Mitochondria Different-Phenotype (%): 67%
  Population Mitotic Cells (%): 55%
  Population Normal (%): 93%
  Population Pyknosed Nuclei (%): 15%
  Population Tubulin-Different-Phenotype (%): 51%
  Total Cell Count: 392
[2]
  Population Apoptotic (%): 42%
  Population Fragmented Nuclei (%): 5%
  Population Healthy Nuclei (%): 80%
  Population Mitochondria Different-Phenotype (%): 69%
  Population Mitotic Cells (%): 57%
  Population Pyknosed Nuclei (%): 14%
  Population Tubulin-Different-Phenotype (%): 47%
  Total Cell Count: 354
[3]
  Population Apoptotic (%): 82%
  Population Fragmented Nuclei (%): 17%
  Population Healthy Nuclei (%): 43%
  Population Hoechst High Intensity Objects (%): 66%
  Population Membrane Permeable-Phenotype (%): 0%
  Population Mitochondria Different-Phenotype (%): 97%
  Population Mitotic Cells (%): 17%
  Population Normal (%): 33%
  Population Pyknosed Nuclei (%): 38%
  Population Tubulin-Different-Phenotype (%): 81%
  Total Cell Count: 299
[4]
  Population Apoptotic (%): 85%
  Population Fragmented Nuclei (%): 10%
  Population Healthy Nuclei (%): 66%
  Population Hoechst High Intensity Objects (%): 41%
  Population Mitochondria Different-Phenotype (%): 100%
  Population Mitotic Cells (%): 14%
  Population Normal (%): 59%
  Population Pyknosed Nuclei (%): 23%
  Population Tubulin-Different-Phenotype (%): 62%
  Total Cell Count: 200
[5]
  Population Apoptotic (%): 41%
  Population Fragmented Nuclei (%): 10%
  Population Healthy Nuclei (%): 73%
  Population Hoechst High Intensity Objects (%): 8%
  Population Membrane Permeable-Phenotype (%): 0%
  Population Mitochondria Different-Phenotype (%): 51%
  Population Mitotic Cells (%): 58%
  Population Normal (%): 91%
  Population Pyknosed Nuclei (%): 16%
  Population Tubulin-Different-Phenotype (%): 36%
  Total Cell Count: 501
[6]
  Population Apoptotic (%): 42%
  Population Fragmented Nuclei (%): 4%
  Population Healthy Nuclei (%): 87%
  Population Hoechst High Intensity Objects (%): 2%
  Population Mitochondria Different-Phenotype (%): 52%
  Population Mitotic Cells (%): 57%
  Population Normal (%): 97%
  Population Pyknosed Nuclei (%): 7%
  Population Tubulin-Different-Phenotype (%): 35%
  Total Cell Count: 449
[7]
  Population Apoptotic (%): 91%
  Population Fragmented Nuclei (%): 12%
  Population Healthy Nuclei (%): 37%
  Population Hoechst High Intensity Objects (%): 68%
  Population Membrane Permeable-Phenotype (%): 0%
  Population Mitochondria Different-Phenotype (%): 100%
  Population Mitotic Cells (%): 8%
  Population Normal (%): 31%
  Population Pyknosed Nuclei (%): 50%
  Population Tubulin-Different-Phenotype (%): 66%
  Total Cell Count: 284
[8]
  Population Apoptotic (%): 89%
  Population Fragmented Nuclei (%): 10%
  Population Healthy Nuclei (%): 59%
  Population Hoechst High Intensity Objects (%): 46%
  Population Mitochondria Different-Phenotype (%): 98%
  Population Mitotic Cells (%): 10%
  Population Normal (%): 53%
  Population Pyknosed Nuclei (%): 30%
  Population Tubulin-Different-Phenotype (%): 57%
  Total Cell Count: 180
[9]
  Population Apoptotic (%): 49%
  Population Fragmented Nuclei (%): 9%
  Population Healthy Nuclei (%): 80%
  Population Hoechst High Intensity Objects (%): 5%
  Population Membrane Permeable-Phenotype (%): 0%
  Population Mitochondria Different-Phenotype (%): 47%
  Population Mitotic Cells (%): 50%
  Population Normal (%): 94%
  Population Pyknosed Nuclei (%): 10%
  Population Tubulin-Different-Phenotype (%): 28%
  Total Cell Count: 679
[10]
  Population Apoptotic (%): 48%
  Population Fragmented Nuclei (%): 12%
  Population Healthy Nuclei (%): 79%
  Population Hoechst High Intensity Objects (%): 3%
  Population Membrane Permeable-Phenotype (%): 1%
  Population Mitochondria Different-Phenotype (%): 36%
  Population Mitotic Cells (%): 51%
  Population Normal (%): 96%
  Population Pyknosed Nuclei (%): 7%
  Population Tubulin-Different-Phenotype (%): 26%
  Total Cell Count: 644
[11]
  Population Apoptotic (%): 93%
  Population Fragmented Nuclei (%): 19%
  Population Healthy Nuclei (%): 30%
  Population Hoechst High Intensity Objects (%): 67%
  Population Membrane Permeable-Phenotype (%): 0%
  Population Mitochondria Different-Phenotype (%): 96%
  Population Mitotic Cells (%): 6%
  Population Normal (%): 32%
  Population Pyknosed Nuclei (%): 50%
  Population Tubulin-Different-Phenotype (%): 51%
  Total Cell Count: 269
[12]
  Population Apoptotic (%): 89%
  Population Fragmented Nuclei (%): 14%
  Population Healthy Nuclei (%): 50%
  Population Hoechst High Intensity Objects (%): 52%
  Population Mitochondria Different-Phenotype (%): 97%
  Population Mitotic Cells (%): 10%
  Population Normal (%): 47%
  Population Pyknosed Nuclei (%): 34%
  Population Tubulin-Different-Phenotype (%): 82%
  Total Cell Count: 170

## C=CCN1C[C@H](C(=O)N(CCCN(C)C)C(=O)NCC)C[C@@H]2c3cccc4[nH]cc(c34)C[C@H]21 [CABERGOLINE]
[1]
  Population Apoptotic (%): 36%
  Population Fragmented Nuclei (%): 4%
  Population Healthy Nuclei (%): 76%
  Population Hoechst High Intensity Objects (%): 8%
  Population Membrane Permeable-Phenotype (%): 0%
  Population Mitochondria Different-Phenotype (%): 51%
  Population Mitotic Cells (%): 63%
  Population Normal (%): 91%
  Population Pyknosed Nuclei (%): 18%
  Population Tubulin-Different-Phenotype (%): 41%
  Total Cell Count: 370
[2]
  Population Apoptotic (%): 37%
  Population Fragmented Nuclei (%): 5%
  Population Healthy Nuclei (%): 79%
  Population Mitochondria Different-Phenotype (%): 68%
  Population Mitotic Cells (%): 62%
  Population Pyknosed Nuclei (%): 14%
  Population Tubulin-Different-Phenotype (%): 24%
  Total Cell Count: 322
[3]
  Population Apoptotic (%): 53%
  Population Fragmented Nuclei (%): 8%
  Population Healthy Nuclei (%): 76%
  Population Hoechst High Intensity Objects (%): 12%
  Population Membrane Permeable-Phenotype (%): 0%
  Population Mitochondria Different-Phenotype (%): 65%
  Population Mitotic Cells (%): 46%
  Population Normal (%): 87%
  Population Pyknosed Nuclei (%): 14%
  Population Tubulin-Different-Phenotype (%): 54%
  Total Cell Count: 438
[4]
  Population Apoptotic (%): 60%
  Population Fragmented Nuclei (%): 6%
  Population Healthy Nuclei (%): 78%
  Population Hoechst High Intensity Objects (%): 8%
  Population Mitochondria Different-Phenotype (%): 81%
  Population Mitotic Cells (%): 40%
  Population Normal (%): 91%
  Population Tubulin-Different-Phenotype (%): 55%
  Total Cell Count: 371
[5]
  Population Apoptotic (%): 43%
  Population Fragmented Nuclei (%): 9%
  Population Healthy Nuclei (%): 80%
  Population Hoechst High Intensity Objects (%): 4%
  Population Membrane Permeable-Phenotype (%): 1%
  Population Mitochondria Different-Phenotype (%): 29%
  Population Mitotic Cells (%): 56%
  Population Normal (%): 95%
  Population Pyknosed Nuclei (%): 10%
  Population Tubulin-Different-Phenotype (%): 20%
  Total Cell Count: 512
[6]
  Population Apoptotic (%): 40%
  Population Fragmented Nuclei (%): 6%
  Population Healthy Nuclei (%): 83%
  Population Hoechst High Intensity Objects (%): 6%
  Population Membrane Permeable-Phenotype (%): 0%
  Population Mitochondria Different-Phenotype (%): 46%
  Population Mitotic Cells (%): 59%
  Population Normal (%): 93%
  Population Pyknosed Nuclei (%): 9%
  Population Tubulin-Different-Phenotype (%): 19%
  Total Cell Count: 406
[7]
  Population Apoptotic (%): 37%
  Population Fragmented Nuclei (%): 10%
  Population Healthy Nuclei (%): 77%
  Population Hoechst High Intensity Objects (%): 8%
  Population Membrane Permeable-Phenotype (%): 0%
  Population Mitochondria Different-Phenotype (%): 51%
  Population Mitotic Cells (%): 62%
  Population Normal (%): 91%
  Population Pyknosed Nuclei (%): 11%
  Population Tubulin-Different-Phenotype (%): 48%
  Total Cell Count: 556
[8]
  Population Apoptotic (%): 42%
  Population Healthy Nuclei (%): 79%
  Population Hoechst High Intensity Objects (%): 12%
  Population Mitochondria Different-Phenotype (%): 64%
  Population Mitotic Cells (%): 57%
  Population Normal (%): 87%
  Population Pyknosed Nuclei (%): 9%
  Population Tubulin-Different-Phenotype (%): 43%
  Total Cell Count: 425
[9]
  Population Apoptotic (%): 13%
  Population Fragmented Nuclei (%): 12%
  Population Healthy Nuclei (%): 80%
  Population Hoechst High Intensity Objects (%): 4%
  Population Membrane Permeable-Phenotype (%): 1%
  Population Mitochondria Different-Phenotype (%): 21%
  Population Mitotic Cells (%): 86%
  Population Normal (%): 95%
  Population Pyknosed Nuclei (%): 7%
  Population Tubulin-Different-Phenotype (%): 16%
  Total Cell Count: 763
[10]
  Population Apoptotic (%): 35%
  Population Fragmented Nuclei (%): 11%
  Population Healthy Nuclei (%): 81%
  Population Hoechst High Intensity Objects (%): 3%
  Population Mitochondria Different-Phenotype (%): 23%
  Population Mitotic Cells (%): 65%
  Population Normal (%): 96%
  Population Pyknosed Nuclei (%): 6%
  Population Tubulin-Different-Phenotype (%): 10%
  Total Cell Count: 633
[11]
  Population Apoptotic (%): 26%
  Population Fragmented Nuclei (%): 13%
  Population Healthy Nuclei (%): 76%
  Population Hoechst High Intensity Objects (%): 5%
  Population Membrane Permeable-Phenotype (%): 0%
  Population Mitochondria Different-Phenotype (%): 35%
  Population Mitotic Cells (%): 73%
  Population Normal (%): 94%
  Population Pyknosed Nuclei (%): 9%
  Population Tubulin-Different-Phenotype (%): 25%
  Total Cell Count: 786
[12]
  Population Apoptotic (%): 43%
  Population Fragmented Nuclei (%): 10%
  Population Healthy Nuclei (%): 82%
  Population Hoechst High Intensity Objects (%): 6%
  Population Mitochondria Different-Phenotype (%): 32%
  Population Mitotic Cells (%): 56%
  Population Normal (%): 93%
  Population Pyknosed Nuclei (%): 6%
  Population Tubulin-Different-Phenotype (%): 20%
  Total Cell Count: 676
